Results on two compounds are retold here after paper PMC7496893 (Clinical Pharmacology in Drug Development, 2019).

“Also recorded” adds a separate entry of the source. Read-outs that look alike come from different tables or passages of the source. Marks after values point to notes of the source that are not given here. Where only a bound is given, the exact number is not on record here.

The test system of series [1] is organic anion transporting polypeptide 1B1. To be noted: peficitinib with rosuvastatin; cited from earlier work.
The conditions of series [2]: cited from earlier work.
The test system of the next series is rheumatoid arthritis. The following applies: daily doses of 100 mg and 150 mg; cited from earlier work.
Series [3] is classed as in vivo, human (Japanese subjects). To be noted: for CL/F: single oral 150 mg, mean (SD). In a few lines:
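Open-label parallel-group study with planned 8 per group: normal, Child-Pugh A (5–6 points) or B (7–9 points). Subjects took one 150 mg tablet with 150 mL water after an overnight fast. Blood was drawn predose, at 15 min, every 30 min to 2 h, then at 3–72 h. Plasma parent was measured by validated LC-MS/MS (LLOQ 0.25 ng/mL, linear 0.25–500 ng/mL). GMR and 90% CI came from a mixed model with hepatic group as a fixed effect.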

For the next series, the system named is P-glycoprotein. The following applies: verapamil (P-glycoprotein inhibitor); cited from earlier work.
The next series in a line: Safety assessment. Type of series: in vivo, human (Japanese subjects). The following applies: for tolerability: non-RA subjects with normal, mild or moderate hepatic impairment, single oral dose. In a few lines: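 The safety set was every subject dosed with one 150 mg tablet after an overnight fast, assessed throughout the study. TEAEs were events that started or worsened after dosing, coded with Japanese MedDRA J16.0. Assessments also covered vital signs, ECG, hematology, biochemistry, urinalysis and liver tests: ALP, ALT, γ-GTP, total bilirubin and AST.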

For `NC(=O)c1cnc2[nH]ccc2c1N[C@@H]1[C@@H]2CC3C[C@H]1C[C@@](O)(C3)C2` [Peficitinib], the “changes in the PK profile during coadministration” value in series [1] is “did not demonstrate any clinically significant changes”. Moreover, the dose proportionality result in series [2] (multiple doses from 30 mg twice daily to 100 mg twice daily) and in series [2] (single dose from 3 to 300 mg) was “Dose proportionality was shown” throughout. Further, the “plasma levels reached steady state” value in series [2] (multiple dosing, healthy subjects) was no more than 3 days. Further, the “efficacy and tolerability in RA patients” value with rheumatoid arthritis was “effective and well tolerated”. The “GMR Impaired/Normal (90% CI), Cmax” value is 1.04 (0.71, 1.53) % in series [3] (mild hepatic impairment vs normal hepatic function); 1.04 (90% CI: 0.71, 1.53) in series [3] (mild hepatic impairment vs normal hepatic function, listed as peficitinib); 1.82 (1.24, 2.69) % in series [3] (moderate hepatic impairment vs normal hepatic function); 1.82 (90% CI: 1.24, 2.69) in series [3] (moderate hepatic impairment vs normal hepatic function, listed as peficitinib). In series [3] (moderate hepatic impairment versus normal hepatic function), the “increase in geometric mean Cmax” value is listed as 82%. The exposure entry in series [3] (moderately impaired vs normal hepatic function, in words) was “higher exposure”. For the same compound, the figures for the CL/F in series [3] (mild hepatic impairment), in series [3] (moderate hepatic impairment) and in series [3] (normal hepatic function) were 121.3 (54.89) L/h, 74.51 (32.28) L/h and 134.9 (25.77) L/h, respectively. In addition, the “exposure in combination with verapamil” value with P-glycoprotein is “increased exposure”. Moreover, the “changes from baseline in vital signs, ECG, or clinical laboratory parameters” value in the series “Safety assessment” (all subjects) is reported as “no clinically significant changes; also recorded: no clinically meaningful changes”. The deaths entry in the series “Safety assessment” (all subjects) is recorded as “no deaths”. Also, in the series “Safety assessment” (all subjects), the “serious TEAEs” value was “no serious TEAEs”. For the same compound, the “withdrawal from the study due to a TEAE” value in “Safety assessment” (all subjects) is given as “no TEAEs leading to withdrawal; also recorded: no subjects withdrew”. The “number of TEAEs considered related to peficitinib” value in “Safety assessment” (all subjects (N = 24)) was “Four”. Further, the Back pain was 0 n (%) in the series “Safety assessment” (mild impairment (n = 8)), 0 n (%) in “Safety assessment” (moderate impairment (n = 8)), 1 (12.5) n (%) in the series “Safety assessment” (normal function (n = 8)) and 1 (4.2) n (%) in “Safety assessment” (total (N = 24)). For the same compound, the Blood urine present in “Safety assessment” (mild impairment (n = 8)) is listed as 1 (12.5) n (%); in “Safety assessment” (moderate impairment (n = 8)), 0 n (%); in the series “Safety assessment” (normal function (n = 8)), 0 n (%); in “Safety assessment” (total (N = 24)), 1 (4.2) n (%). Further, the Diarrhea in the series “Safety assessment” (mild impairment (n = 8)) is given as 1 (12.5) n (%); in “Safety assessment” (moderate impairment (n = 8)) it was 0 n (%); in “Safety assessment” (normal function (n = 8)), 0 n (%); in “Safety assessment” (total (N = 24)) it was 1 (4.2) n (%). The Hypotension in the series “Safety assessment” (mild impairment (n = 8)) is 0 n (%); in the series “Safety assessment” (moderate impairment (n = 8)), 1 (12.5) n (%); in “Safety assessment” (normal function (n = 8)) it was 0 n (%); in “Safety assessment” (total (N = 24)), 1 (4.2) n (%). In addition, the Nausea in the series “Safety assessment” (mild impairment (n = 8)) is 0 n (%); in the series “Safety assessment” (moderate impairment (n = 8)) it was 0 n (%); in “Safety assessment” (normal function (n = 8)), 1 (12.5) n (%); in “Safety assessment” (total (N = 24)) it was 1 (4.2) n (%). Moreover, the “TEAEs, Overall” value is listed as 1 (12.5) ^b n (%) in the series “Safety assessment” (mild impairment (n = 8)); 1 (12.5) n (%) in “Safety assessment” (moderate impairment (n = 8)); 1 (12.5) ^a n (%) in the series “Safety assessment” (normal function (n = 8), single oral 150 mg). The tolerability entry in the series “Safety assessment” is “well tolerated”; in the series “Safety assessment” (listed as peficitinib), “generally well tolerated”.

As to `CC(C)c1nc(N(C)S(C)(=O)=O)nc(-c2ccc(F)cc2)c1/C=C/[C@@H](O)C[C@@H](O)CC(=O)O` [rosuvastatin, reference compound], the “changes in the PK profile during coadministration” value in series [1] is “did not demonstrate any clinically significant changes”.
